Columns and labels:
[1] = Inhibition of PKA (unknown origin) using LRRASLG as substrate after 1 hr by fluorescence assay; set-up: species or system Homo sapiens
[2] = molecular target: Tyrosine-protein kinase SYK (Homo sapiens) (UniProt P43405); test: Inhibition of SYK (unknown origin) at 30 uM by microfluidic mobility shift assay relative to control
In short: (§1)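 Single-point screen against a 24-kinase panel in a commercial microfluidic assay format. Compounds were tested at 30 µM, with ATP at approximately the Km,[ATP] of each enzyme. H-89 was included on each assay plate as an internal control.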

[3] = molecular target: T1, Mitogen-activated protein kinase 13 (Homo sapiens) (UniProt O15264); test: Inhibition of p38delta (unknown origin) at 30 uM by microfluidic mobility shift assay relative to control; in short: as §1
T1 sequence (whole entry): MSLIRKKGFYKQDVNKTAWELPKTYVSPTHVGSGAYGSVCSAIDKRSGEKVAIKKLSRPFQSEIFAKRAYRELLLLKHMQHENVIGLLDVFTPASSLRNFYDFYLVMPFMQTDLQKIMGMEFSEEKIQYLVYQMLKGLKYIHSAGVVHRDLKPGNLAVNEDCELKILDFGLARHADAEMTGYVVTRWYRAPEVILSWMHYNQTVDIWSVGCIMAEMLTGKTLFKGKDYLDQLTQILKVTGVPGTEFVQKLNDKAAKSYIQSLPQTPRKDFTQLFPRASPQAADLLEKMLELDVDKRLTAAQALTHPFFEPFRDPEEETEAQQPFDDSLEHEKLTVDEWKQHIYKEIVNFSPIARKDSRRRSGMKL

[4] = molecular target: Cyclin-dependent kinase 2 (Homo sapiens) (UniProt P24941); test: Inhibition of CDK2 (unknown origin) at 30 uM by microfluidic mobility shift assay relative to control
In short: (§2)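 Single-point screen at 30 µM test compound across a 24-kinase panel in a microfluidic assay format. ATP was set near each enzyme's Km,[ATP]. […] The pan-AGC inhibitor H-89 served as an internal control on every assay plate.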

[5] = molecular target: T2, Testis-specific serine/threonine-protein kinase 2 (Homo sapiens) (UniProt Q96PF2); test: Inhibition of TSSK2 (unknown origin) at 30 uM by microfluidic mobility shift assay relative to control; in short: as §1
T2 sequence (whole entry): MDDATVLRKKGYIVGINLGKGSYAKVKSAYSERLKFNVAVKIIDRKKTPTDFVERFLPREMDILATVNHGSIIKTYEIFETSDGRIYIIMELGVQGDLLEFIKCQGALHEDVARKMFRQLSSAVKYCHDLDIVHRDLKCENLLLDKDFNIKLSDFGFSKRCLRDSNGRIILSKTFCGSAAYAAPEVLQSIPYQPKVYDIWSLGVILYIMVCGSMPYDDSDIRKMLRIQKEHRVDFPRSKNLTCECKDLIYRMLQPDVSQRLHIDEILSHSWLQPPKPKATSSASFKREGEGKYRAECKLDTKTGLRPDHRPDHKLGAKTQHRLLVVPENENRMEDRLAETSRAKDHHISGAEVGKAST

[6] = molecular target: T3, Serine/threonine-protein kinase D1 (Homo sapiens) (UniProt Q15139); test: Inhibition of PKD1 (unknown origin) at 30 uM by microfluidic mobility shift assay relative to control; in short: as §1
T3 sequence (whole entry): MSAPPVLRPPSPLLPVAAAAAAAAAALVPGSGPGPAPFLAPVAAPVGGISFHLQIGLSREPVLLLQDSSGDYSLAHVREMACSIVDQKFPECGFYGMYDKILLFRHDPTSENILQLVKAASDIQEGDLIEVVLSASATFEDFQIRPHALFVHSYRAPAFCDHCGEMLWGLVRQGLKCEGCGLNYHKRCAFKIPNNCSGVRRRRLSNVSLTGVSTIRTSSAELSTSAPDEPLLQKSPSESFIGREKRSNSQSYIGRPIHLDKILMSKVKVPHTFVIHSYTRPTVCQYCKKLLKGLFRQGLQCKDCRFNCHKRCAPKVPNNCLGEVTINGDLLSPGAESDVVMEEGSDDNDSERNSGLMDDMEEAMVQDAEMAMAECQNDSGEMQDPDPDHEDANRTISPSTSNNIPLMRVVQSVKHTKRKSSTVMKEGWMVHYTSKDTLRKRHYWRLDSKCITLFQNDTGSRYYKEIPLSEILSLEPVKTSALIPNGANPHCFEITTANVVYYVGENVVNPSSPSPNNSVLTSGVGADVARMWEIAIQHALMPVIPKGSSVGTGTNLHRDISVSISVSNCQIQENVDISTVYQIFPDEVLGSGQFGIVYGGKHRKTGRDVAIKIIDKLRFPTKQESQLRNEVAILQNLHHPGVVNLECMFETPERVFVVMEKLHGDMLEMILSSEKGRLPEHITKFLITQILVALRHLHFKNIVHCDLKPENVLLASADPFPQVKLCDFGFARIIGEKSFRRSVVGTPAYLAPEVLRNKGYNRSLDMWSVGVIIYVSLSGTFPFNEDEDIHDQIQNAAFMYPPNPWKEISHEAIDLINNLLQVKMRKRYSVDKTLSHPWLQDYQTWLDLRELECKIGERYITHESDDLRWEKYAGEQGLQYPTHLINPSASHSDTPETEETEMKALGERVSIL

[7] = molecular target: Ribosomal protein S6 kinase beta-1 (Homo sapiens) (UniProt P23443); test: Inhibition of p70S6K (unknown origin) at 30 uM by microfluidic mobility shift assay relative to control; in short: as §1
[8] = molecular target: Protein kinase C eta type (Homo sapiens) (UniProt P24723); test: Inhibition of PKCeta (unknown origin) at 30 uM by microfluidic mobility shift assay relative to control; in short: as §1
[9] = molecular target: Protein kinase C beta type (Homo sapiens) (UniProt P05771); test: Inhibition of PKCbeta-2 (unknown origin) at 30 uM by microfluidic mobility shift assay relative to control; in short: as §2
[10] = molecular target: Ribosomal protein S6 kinase alpha-2 (Homo sapiens) (UniProt Q15349); test: Inhibition of RSK3 (unknown origin) at 30 uM by microfluidic mobility shift assay relative to control; in short: as §1
[11] = molecular target: RAF proto-oncogene serine/threonine-protein kinase (Homo sapiens) (UniProt P04049); test: Inhibition of c-RAF (unknown origin) at 30 uM by microfluidic mobility shift assay relative to control; in short: as §1
Chain of RAF proto-oncogene serine/threonine-protein kinase (Homo sapiens) (P04049 whole entry): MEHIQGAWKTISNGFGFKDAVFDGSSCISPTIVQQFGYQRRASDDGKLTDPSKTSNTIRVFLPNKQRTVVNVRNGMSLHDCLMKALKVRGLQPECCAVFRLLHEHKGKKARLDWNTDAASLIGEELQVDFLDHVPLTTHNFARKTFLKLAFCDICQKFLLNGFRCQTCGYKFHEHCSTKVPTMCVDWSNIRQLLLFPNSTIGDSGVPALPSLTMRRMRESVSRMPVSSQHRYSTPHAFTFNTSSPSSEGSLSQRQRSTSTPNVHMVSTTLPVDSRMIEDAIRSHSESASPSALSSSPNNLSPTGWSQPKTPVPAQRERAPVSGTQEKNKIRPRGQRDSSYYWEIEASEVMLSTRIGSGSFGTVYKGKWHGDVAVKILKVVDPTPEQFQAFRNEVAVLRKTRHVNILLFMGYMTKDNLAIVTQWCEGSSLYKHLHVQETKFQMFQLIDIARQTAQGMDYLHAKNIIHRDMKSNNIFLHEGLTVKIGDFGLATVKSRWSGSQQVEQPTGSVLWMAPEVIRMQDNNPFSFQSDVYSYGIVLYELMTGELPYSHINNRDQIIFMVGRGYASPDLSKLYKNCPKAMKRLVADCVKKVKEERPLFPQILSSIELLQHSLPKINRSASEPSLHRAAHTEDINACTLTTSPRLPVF

Chain of Protein kinase C beta type (Homo sapiens) (P05771 2-671 limits assumed): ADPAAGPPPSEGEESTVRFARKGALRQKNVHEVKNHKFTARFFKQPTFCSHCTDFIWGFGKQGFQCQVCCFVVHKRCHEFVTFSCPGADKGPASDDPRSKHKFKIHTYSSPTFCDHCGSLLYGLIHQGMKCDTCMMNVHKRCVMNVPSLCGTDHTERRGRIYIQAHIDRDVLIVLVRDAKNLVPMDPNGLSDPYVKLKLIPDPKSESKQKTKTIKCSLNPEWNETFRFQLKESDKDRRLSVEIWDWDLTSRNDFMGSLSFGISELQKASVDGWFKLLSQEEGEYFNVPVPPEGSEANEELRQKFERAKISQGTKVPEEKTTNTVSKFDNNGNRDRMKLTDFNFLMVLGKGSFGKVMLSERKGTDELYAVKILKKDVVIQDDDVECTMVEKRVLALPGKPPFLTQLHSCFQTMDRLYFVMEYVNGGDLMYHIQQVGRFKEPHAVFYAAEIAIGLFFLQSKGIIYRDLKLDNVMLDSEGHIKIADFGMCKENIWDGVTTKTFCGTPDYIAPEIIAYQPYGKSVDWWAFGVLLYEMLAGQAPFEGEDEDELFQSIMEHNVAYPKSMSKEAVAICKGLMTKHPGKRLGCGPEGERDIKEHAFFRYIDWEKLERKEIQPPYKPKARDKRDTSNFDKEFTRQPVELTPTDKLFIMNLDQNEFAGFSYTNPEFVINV
Chain of Ribosomal protein S6 kinase beta-1 (Homo sapiens) (P23443 whole entry, looked up): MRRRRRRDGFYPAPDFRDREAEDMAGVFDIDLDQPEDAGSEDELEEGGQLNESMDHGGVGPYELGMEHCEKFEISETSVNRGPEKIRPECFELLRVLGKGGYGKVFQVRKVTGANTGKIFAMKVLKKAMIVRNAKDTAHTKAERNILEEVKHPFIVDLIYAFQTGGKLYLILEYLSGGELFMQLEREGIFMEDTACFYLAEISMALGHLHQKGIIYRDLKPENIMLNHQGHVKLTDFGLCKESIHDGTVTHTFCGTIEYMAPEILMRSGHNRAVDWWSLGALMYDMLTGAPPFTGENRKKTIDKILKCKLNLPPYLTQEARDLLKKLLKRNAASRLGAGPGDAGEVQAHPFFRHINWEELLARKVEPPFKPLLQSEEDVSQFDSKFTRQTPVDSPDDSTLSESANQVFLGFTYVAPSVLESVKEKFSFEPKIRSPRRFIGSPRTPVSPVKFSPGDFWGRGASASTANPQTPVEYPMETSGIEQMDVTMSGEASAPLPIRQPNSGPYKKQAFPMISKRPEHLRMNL
Chain of Ribosomal protein S6 kinase alpha-2 (Homo sapiens) (Q15349 whole entry): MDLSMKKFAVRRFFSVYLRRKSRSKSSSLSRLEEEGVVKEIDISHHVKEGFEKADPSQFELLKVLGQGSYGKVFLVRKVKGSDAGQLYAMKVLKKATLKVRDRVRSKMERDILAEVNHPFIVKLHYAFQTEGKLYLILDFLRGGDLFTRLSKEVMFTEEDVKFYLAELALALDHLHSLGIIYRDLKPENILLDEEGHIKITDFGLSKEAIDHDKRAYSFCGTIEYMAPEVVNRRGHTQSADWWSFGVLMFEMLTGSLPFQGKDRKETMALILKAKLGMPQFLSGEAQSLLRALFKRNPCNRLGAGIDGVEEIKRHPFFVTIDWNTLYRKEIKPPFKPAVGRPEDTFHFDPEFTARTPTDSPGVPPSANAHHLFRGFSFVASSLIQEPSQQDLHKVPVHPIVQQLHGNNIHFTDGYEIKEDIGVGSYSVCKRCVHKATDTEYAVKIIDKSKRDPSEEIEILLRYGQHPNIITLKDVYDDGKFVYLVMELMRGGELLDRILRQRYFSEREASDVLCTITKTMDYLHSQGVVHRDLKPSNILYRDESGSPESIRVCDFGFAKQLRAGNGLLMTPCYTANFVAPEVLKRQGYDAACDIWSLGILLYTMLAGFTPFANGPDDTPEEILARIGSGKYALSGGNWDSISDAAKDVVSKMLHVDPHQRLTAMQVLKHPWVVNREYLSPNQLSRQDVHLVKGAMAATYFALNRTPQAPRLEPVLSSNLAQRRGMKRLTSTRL
Chain of Protein kinase C eta type (Homo sapiens) (P24723 whole entry): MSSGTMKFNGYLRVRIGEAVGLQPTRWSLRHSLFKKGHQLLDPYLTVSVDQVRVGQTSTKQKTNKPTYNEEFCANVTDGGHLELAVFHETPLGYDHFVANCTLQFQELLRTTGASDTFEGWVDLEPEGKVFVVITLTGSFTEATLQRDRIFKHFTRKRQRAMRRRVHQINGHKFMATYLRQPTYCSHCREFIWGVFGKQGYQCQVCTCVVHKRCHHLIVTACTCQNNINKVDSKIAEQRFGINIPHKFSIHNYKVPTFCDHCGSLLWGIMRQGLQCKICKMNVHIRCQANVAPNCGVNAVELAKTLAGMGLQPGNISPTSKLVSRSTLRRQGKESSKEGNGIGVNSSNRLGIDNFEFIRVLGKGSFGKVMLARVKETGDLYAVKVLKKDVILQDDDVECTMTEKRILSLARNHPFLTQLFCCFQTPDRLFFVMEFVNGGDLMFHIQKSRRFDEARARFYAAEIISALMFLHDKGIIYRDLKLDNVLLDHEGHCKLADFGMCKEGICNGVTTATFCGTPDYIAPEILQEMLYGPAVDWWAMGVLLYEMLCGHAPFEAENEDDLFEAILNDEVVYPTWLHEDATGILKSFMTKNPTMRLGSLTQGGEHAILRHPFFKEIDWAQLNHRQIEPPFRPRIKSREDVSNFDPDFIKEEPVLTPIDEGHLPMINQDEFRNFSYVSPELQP

Row | SMILES | IC50 [1] | inhibition [2] | inhibition [3] | inhibition [4] | inhibition [5] | inhibition [6] | inhibition [7] | inhibition [8] | inhibition [9] | inhibition [10] | inhibition [11]
1 | c1nc(N2CCC3(CCCCN3)CC2)c2nc[nH]c2n1 | 1000 nM | – | – | – | – | – | – | – | – | – | –
2 | c1nc(N2CCC3(CCCNC3)CC2)c2nc[nH]c2n1 | 80 nM | – | – | – | – | – | – | – | – | – | –
3 | O=S(=O)(c1cccc2cnccc12)N1CCCC2(CCCNC2)C1 (stereo not given) | 3600 nM | – | – | – | – | – | – | – | – | – | –
4 | c1ccc(C2CCNC3(CCN(c4ncnc5[nH]cnc45)CC3)C2)cc1 (racemic) | 149 nM | 24% | 7% | 19% | 25% | 44% | 95% | 61% | 36% | 81% | 13%
5 | c1ccc(CC2CCNC3(CCN(c4ncnc5[nH]cnc45)CC3)C2)cc1 (racemic) | 31 nM | 8% | 23% | 21% | 32% | 72% | 98% | 71% | 60% | 91% | 15%
6 | c1ccc(CC2CCC3(CCN(c4ncnc5[nH]cnc45)CC3)NC2)cc1 (racemic) | – | 0% | 4% | 15% | 7% | 12% | 47% | 35% | 13% | 57% | 11%
